In ChEMBL document CHEMBL1151849, “Antioxidant hydroquinones substituted by beta-1,6-linked oligosaccharides in wheat germ” (J Nat Prod, 2009):
Activity calls are given as the source filed them. The rule behind the calls is not given here.

Legend:
[1] = Antioxidant activity assessed as trolox equivalents of ABTS radical scavenging activity by TEAC assay; format: functional
In short: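 ABTS radical cation generated from 7 mM ABTS plus 2.5 mM K2S2O8 in water, kept dark at room temperature 16-18 h, then diluted in aqueous 50% EtOH to A734 0.70 ± 0.02. 10.0, 20.0 or 30.0 µL of 1.00 mM aqueous compound added to 2.00 mL radical solution. A734 decrease recorded from 15 s to 5 min. Calibration curves compared with Trolox, expressed as mM Trolox equivalent to 1 mM compound.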

[2] = system: Radical scavenging activity; test: Antioxidant activity assessed as ABTS radical cation scavenging activity by TEAC assay
Nucleic Acid = test: Protection against H2O2-induced DNA damaging activity of pBR322 assessed as induction of single stranded breaks by gel electrophoresis; details: Escherichia coli
In short: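 pBR322 plasmid (100 ng) incubated 1 h at 37 °C in 100 mM sodium phosphate pH 7.4 with 0.3% H2O2 and 30, 100, 300 ng or 1 µg compound. Reaction volume was 12 µL. Analysed on a 0.7% agarose gel run 1.5 h at 80 V, stained with 0.5 µg/mL ethidium bromide for 15 min, then imaged under UV.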

SMILES	Activity [1]	Activity [2]	Activity (Nucleic Acid)
OC[C@H]1O[C@@H](OC[C@H]2O[C@@H](OC[C@H]3O[C@@H](Oc4ccc(O)cc4)[C@H](O)[C@@H](O)[C@@H]3O)[C@H](O)[C@@H](O)[C@@H]2O)[C@H](O)[C@@H](O)[C@@H]1O	1.12	–	–
COc1cc(O[C@@H]2O[C@H](CO[C@@H]3O[C@H](CO[C@@H]4O[C@H](CO[C@@H]5O[C@H](CO)[C@@H](O)[C@H](O)[C@H]5O)[C@@H](O)[C@H](O)[C@H]4O)[C@@H](O)[C@H](O)[C@H]3O)[C@@H](O)[C@H](O)[C@H]2O)ccc1O	0.88	Active	–
COc1cc(O[C@@H]2O[C@H](CO[C@@H]3O[C@H](CO[C@@H]4O[C@H](CO)[C@@H](O)[C@H](O)[C@H]4O)[C@@H](O)[C@H](O)[C@H]3O)[C@@H](O)[C@H](O)[C@H]2O)cc(OC)c1O	0.8	Active	–
COc1cc(O)ccc1O[C@@H]1O[C@H](CO[C@@H]2O[C@H](CO[C@@H]3O[C@H](CO)[C@@H](O)[C@H](O)[C@H]3O)[C@@H](O)[C@H](O)[C@H]2O)[C@@H](O)[C@H](O)[C@H]1O	1.76	–	–
COc1cc(O[C@@H]2O[C@H](CO[C@@H]3O[C@H](CO)[C@@H](O)[C@H](O)[C@H]3O)[C@@H](O)[C@H](O)[C@H]2O)cc(OC)c1O	0.85	Active	–
COc1cc(O[C@@H]2O[C@H](CO[C@@H]3O[C@H](CO[C@@H]4O[C@H](CO)[C@@H](O)[C@H](O)[C@H]4O)[C@@H](O)[C@H](O)[C@H]3O)[C@@H](O)[C@H](O)[C@H]2O)ccc1O	0.97	Active	Dose-dependent effect
COc1cc(O[C@@H]2O[C@H](CO[C@@H]3O[C@H](CO)[C@@H](O)[C@H](O)[C@H]3O)[C@@H](O)[C@H](O)[C@H]2O)ccc1O	0.94	Active	–
